Source: ChEMBL document CHEMBL4334458, “Design, synthesis and antibacterial evaluation of novel 15-membered 11a-azahomoclarithromycin derivatives with the 1, 2, 3-triazole side chain” (Eur J Med Chem, 2019)
Converted amounts (≈) assume the structure as drawn.

Assays:
Streptococcus pyogenes [1] = assay: Antibacterial activity against erythromycin-resistant Streptococcus pyogenes 2 clinical isolate incubated for 24 hrs by broth dilution method; format: functional
Escherichia coli = assay: Antibacterial activity against penicillin-susceptible Escherichia coli ATCC 25922 incubated for 24 hrs by broth dilution method; format: functional; conditions: ATCC 25922, 24 h
Outline: (§1)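 CLSI broth microdilution in cation-adjusted Mueller-Hinton broth. Twofold dilutions spanned 0.25–128 or 0.5–256 µg/mL, with CAM and AZM as controls. Log-phase bacteria were added and incubated 24 h at 37 °C. MIC was read by turbidity as the concentration of the last clear well.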

Staphylococcus aureus [2] = assay: Ratio of MBC to MIC for erythromycin-susceptible Staphylococcus aureus ATCC 25923; format: functional
Pseudomonas aeruginosa = assay: Antibacterial activity against penicillin-susceptible Pseudomonas aeruginosa ATCC 27853 incubated for 24 hrs by broth dilution method; format: functional; conditions: ATCC 27853, 24 h; outline: as §1
Staphylococcus aureus [3] = assay: Antibacterial activity against penicillin-resistant Staphylococcus aureus ATCC 31007 incubated for 24 hrs by broth dilution method; format: functional; conditions: ATCC 31007, 24 h
MCF7 = assay: Cytotoxicity against human MCF7 cells assessed as viable cells up to 32 ug/ml incubated for 24 hrs by MTT assay; format: cell-based; conditions: mcf7, 24 h
Outline: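 MCF-7 cells were seeded at 10^4 cells/well and allowed to settle overnight. Compound was added for 24 h, with CAM as control and DMSO as vehicle control. MTT (5 mg/mL stock) was then added for 4 h at 37 °C, formazan dissolved in DMSO for 10 min, and absorbance read at 570 nm. Read-out was percent viable cells.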

Streptococcus pneumoniae [4] = assay: Antibacterial activity against erythromycin-resistant Streptococcus pneumoniae AB11 expressing the ermB and mefA incubated for 24 hrs by broth dilution method; format: functional
Staphylococcus aureus [5] = assay: Antibacterial activity against methicillin-resistant Staphylococcus aureus ATCC 43300 incubated for 24 hrs by broth dilution method; format: functional; conditions: ATCC 43300, 24 h
Staphylococcus aureus [6] = assay: Bactericidal activity against erythromycin-susceptible Staphylococcus aureus ATCC 25923 incubated for 24 hrs followed by re-plating on tryptic soy agar plates for 24 hrs by broth microdilution assay; format: functional; conditions: ATCC 25923, 24 h
Outline: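 Built on the broth microdilution MIC set-up (CAMH, 24 h, 37 °C). After 24 h, contents of clear wells were plated on tryptic soy agar and incubated 24 h at 37 °C. MBC was taken as the lowest concentration giving no colonies.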

Streptococcus pneumoniae [7] = assay: Antibacterial activity against erythromycin-resistant Streptococcus pneumoniae B1 expressing the ermB incubated for 24 hrs by broth dilution method; format: functional
Bacillus subtilis = assay: Antibacterial activity against penicillin-susceptible Bacillus subtilis ATCC 9372 incubated for 24 hrs by broth dilution method; format: functional; conditions: ATCC 9372, 24 h; outline: as §1
Staphylococcus aureus [8] = assay: Antibacterial activity against erythromycin-susceptible Staphylococcus aureus ATCC 25923 incubated for 24 hrs by broth dilution method; format: functional; conditions: ATCC 25923, 24 h; outline: as §1
Streptococcus pyogenes [9] = assay: Antibacterial activity against erythromycin-susceptible Streptococcus pyogenes 1 clinical isolate incubated for 24 hrs by broth dilution method; format: functional; outline: as §1

With `CO[C@]1(C)C[C@@H](C)[C@H](O)[C@H](C)CN(C)C[C@H](COCc2cn(-c3ccccn3)nn2)OC(=O)[C@H](C)[C@@H](O[C@H]2C[C@@](C)(OC)[C@@H](O)[C@H](C)O2)[C@H](C)[C@H]1O[C@@H]1O[C@H](C)C[C@H](N(C)C)[C@H]1O` the MIC (Streptococcus pyogenes [1]) was 128 µg/mL (≈ 143 µM), the MIC (Escherichia coli) was 64 µg/mL (≈ 71.7 µM) and the Ratio (Staphylococcus aureus [2]) was greater than 512. For the same compound, the MIC (Pseudomonas aeruginosa) was 16 µg/mL (≈ 17.9 µM), the MIC (Staphylococcus aureus [3]) was greater than 256 µg/mL and the Activity (MCF7) was “Non-Toxic”. It also gave an MIC (Streptococcus pneumoniae [4]) of 128 µg/mL (≈ 143 µM), an MIC (Staphylococcus aureus [5]) greater than 256 µg/mL and an MBC (Staphylococcus aureus [6]) greater than 128 µg/mL. For the same compound, the MIC (Streptococcus pneumoniae [7]) was greater than 256 µg/mL, the MIC (Bacillus subtilis) was no more than 0.25 µg/mL and the MIC (Staphylococcus aureus [8]) was no more than 0.25 µg/mL. The MIC (Streptococcus pyogenes [9]) was 0.5 µg/mL (≈ 0.56 µM).
